ChEMBL document CHEMBL5150073, “Photocaged DNA-Binding Photosensitizer Enables Photocontrol of Nuclear Entry for Dual-Targeted Photodynamic Therapy” (J Med Chem, 2022)
Activity calls are given as the source filed them. The rule behind the calls is not given here.

Tested on: MCF7
Assay: Induction of ROS production in human MCF7 cells at 2 uM incubated for 1 hr in dark followed by irradiation with 480 nm 2.3 J/cm^2 light for 15 mins with 8 J/cm^2 UV irradiation for 5 mins by DCFH2-DA probe based analysis
Assay type: functional, cell-based
Details: time 80.0 min
Outline: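 MCF7 cells incubated with compound (2 μM) 1 h in the dark, washed, loaded with 10 μM DCFH2DA for 30 min, washed. DCF green fluorescence imaged after 480 nm illumination (15 min, 2.3 J cm⁻²), then after added 365 nm UV (5 min, 8.0 J cm⁻²). Mean fluorescence intensity quantified.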

Q: CC1=CC(C)=[N+]2C1=C(COC(=O)/N=C(\N)c1ccc3c(Br)c(-c4ccc(C(=N)N)cc4)[nH]c3c1)c1c(C)cc(C)n1[B-]2(C)C was tested. Which Activity did it give?
A: Active
